As usually defined, the MIC is the lowest concentration that inhibits growth of the organism. The MBC is the smallest concentration meeting the test's criterion for killing.

The results in this text go back to ChEMBL document CHEMBL2331322, “Synthesis and antimicrobial activity of some new benzo and naphthonitrile derivatives” (2013).

Type in all cases: functional
Assay [1] relates to Pseudomonas aeruginosa. Nature of the assay: Antimicrobial activity against Pseudomonas aeruginosa at 1 mg/mL after 24 hrs by agar disc diffusion method. The following applies: read-out: DIZ. In a few lines:
(§1)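 Sterile 5 mm filter paper disks were impregnated with test solution in DMF (1 mg/mL) and placed on agar plates seeded with the test organism, in triplicate. Bacteria were incubated at 37 °C for 24 h and fungi for […] (so in the source). The read-out was the average inhibition zone diameter around the disks, in mm.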
A general note: Agar diffusion results depend on both activity and mobility in agar.

In assay [2] the test system is Botrytis fabae. In words: Antimicrobial activity against Botrytis fabae after 48 hrs by microdilution susceptibility test. An outline of the steps:
(§2)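 MIC was determined by broth microdilution, using Müller–Hinton broth for bacteria and Sabouraud liquid medium for fungi. Stocks were made in DMF and serially diluted twofold. Wells were inoculated at 10⁶ CFU/mL and plates incubated at 36 °C for 24–48 h, with controls included. Only compounds giving agar-diffusion zones >14 mm were tested.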
Background: Dilution methods test growth across graded concentrations, often in twofold steps.

Assay [3] has as its system Bacillus subtilis. In words: Antimicrobial activity against Bacillus subtilis after 24 hrs by microdilution susceptibility test. An outline of the steps:
as §2

Assay [4] relates to Fusarium oxysporum. In words: Antimicrobial activity against Fusarium oxysporum at 1 mg/mL after 48 hrs by agar disc diffusion method. The following applies: read-out: DIZ. In a few lines:
as §1

The test system of assay [5] is Fusarium oxysporum. Nature of the assay: Antimicrobial activity against Fusarium oxysporum after 48 hrs by microdilution susceptibility test. An outline of the steps:
as §2

Assay [6] has as its system Bacillus subtilis. In words: Antimicrobial activity against Bacillus subtilis at 1 mg/mL after 24 hrs by agar disc diffusion method. As to conditions: read-out: DIZ. In a few lines:
as §1

The subject of assay [7] is Bacillus thuringiensis. Nature of the assay: Antimicrobial activity against Bacillus thuringiensis at 1 mg/mL after 24 hrs by agar disc diffusion method. As to conditions: read-out: DIZ. In a few lines: as §1
The test system of assay [8] is Escherichia coli. Nature of the assay: Antimicrobial activity against Escherichia coli after 24 hrs by microdilution susceptibility test. In a few lines:
as §2

The test system of assay [9] is Botrytis fabae. Nature of the assay: Antimicrobial activity against Botrytis fabae at 1 mg/mL […] by agar disc diffusion method. The following applies: read-out: DIZ.
The subject of assay [10] is Escherichia coli. In words: Antimicrobial activity against Escherichia coli at 1 mg/mL after 24 hrs by agar disc diffusion method. As to conditions: read-out: DIZ. In a few lines:
as §1

The subject of assay [11] is Pseudomonas aeruginosa. Nature of the assay: Antimicrobial activity against Pseudomonas aeruginosa after 24 hrs by microdilution susceptibility test. In a few lines:
as §2

Assay [12] relates to Bacillus thuringiensis. In words: Antimicrobial activity against Bacillus thuringiensis after 24 hrs by microdilution susceptibility test. An outline of the steps: as §2

≈ marks a conversion by molar mass, not a printed value.

Take `COc1ccc(/C=C(\C#N)c2ccccc2C#N)cc1`: the zone of inhibition at 1000 µg/mL was 26 mm in the assay on Pseudomonas aeruginosa [1]; 20 mm in the assay with Fusarium oxysporum [4]; 26 mm in the assay with Bacillus subtilis [6]; 18 mm with Bacillus thuringiensis [7]; 25 mm with Botrytis fabae [9]; 19 mm with Escherichia coli [10]. Further, the MIC in the assay on Botrytis fabae [2] was determined as 100 µg/mL (≈ 384 µM); in the assay on Bacillus subtilis [3], 100 µg/mL (≈ 384 µM); against Fusarium oxysporum [5] it was 50 µg/mL (≈ 192 µM); against Escherichia coli [8], 100 µg/mL (≈ 384 µM); with Pseudomonas aeruginosa [11], 100 µg/mL (≈ 384 µM); with Bacillus thuringiensis [12], 100 µg/mL (≈ 384 µM). Besides, the values for the MBC with Bacillus subtilis [3] and against Escherichia coli [8] were 100 µg/mL (≈ 384 µM) and 200 µg/mL (≈ 768 µM), respectively.

On to `COc1cc(/C=C(\C#N)c2ccccc2C#N)cc(OC)c1OC`, for which the zone of inhibition at 1000 µg/mL with Pseudomonas aeruginosa [1] is 18 mm; with Fusarium oxysporum [4], 19 mm; in the assay with Bacillus subtilis [6], 20 mm; with Bacillus thuringiensis [7] it was 15 mm; in the assay with Botrytis fabae [9] it was 20 mm; in the assay with Escherichia coli [10], 16 mm. Further, the MIC against Botrytis fabae [2], against Bacillus subtilis [3], in the assay with Fusarium oxysporum [5], in the assay with Escherichia coli [8], with Pseudomonas aeruginosa [11] and in the assay with Bacillus thuringiensis [12] was 100 µg/mL (≈ 312 µM) in each case. In addition, the MBC against Bacillus subtilis [3] and against Escherichia coli [8] was 200 µg/mL (≈ 624 µM) in each case.
